According to ChEMBL document CHEMBL1125243, “Design of potent oxytocin antagonists featuring D-tryptophan at position 2” (J Med Chem, 1991):
Numbered stars: 1 amine (or outer) side, 2 acyl side, 3 side chain; on linkers, the order of the positions; unused ones are H or OH. Bridge positions count the residues as written; N and C are the ends. Square brackets hold non-standard residues; d marks the D form. Peptide text beside a SMILES is read from it. X1 = O=C(CC1(S[*:2])CCCCC1)[*:1]

Species: Rattus norvegicus
Experiment: Antidiuretic potency was evaluated and expressed as effective dose.
Format: functional, Urine
Conditions: not given
Outline: (§1)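 Antagonism tested in vivo in water-loaded rats under ethanol anesthesia, with ADH as the agonist standard. The effective dose is the antagonist amount that halves the response to agonist. An in vivo pA₂ was estimated by dividing the effective dose by an assumed volume of distribution of 67 mL/kg. Values reported as mean ± SE.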

Structure (SMILES) | ED50
CC[C@H](C)[C@@H]1NC(=O)[C@H](Cc2ccccc2)NC(=O)[C@@H](Cc2c[nH]c3ccccc23)NC(=O)CC2(CCCCC2)SSC[C@@H](C(=O)N2CCC[C@H]2C(=O)N[C@@H](CCCN=C(N)N)C(=O)NCC(N)=O)NC(=O)[C@H](CC(N)=O)NC1=O [listing 1 of 2 here] | 8.3 nM
CC[C@H](C)[C@@H]1NC(=O)[C@H](Cc2ccccc2)NC(=O)[C@@H](Cc2ccccc2)NC(=O)CC2(CCCCC2)SSC[C@@H](C(=O)N2CCC[C@H]2C(=O)N[C@@H](CCCN=C(N)N)C(=O)NCC(N)=O)NC(=O)[C@H](CC(N)=O)NC1=O ([dF]FINCPRG-NH2; linker N-5 via X1) [listing 1 of 2 here] | 0.87 M
CC[C@H](C)[C@@H]1NC(=O)[C@@H](Cc2c[nH]c3ccccc23)NC(=O)CC2(CCCCC2)SSC[C@@H](C(=O)N2CCC[C@H]2C(=O)N[C@@H](CCCN=C(N)N)C(=O)NCC(N)=O)NC(=O)[C@H](CC(N)=O)NC(=O)[C@H](CCC(N)=O)NC1=O ([dW]IQNCPRG-NH2; linker N-5 via X1) [listing 1 of 2 here] | < 1680 nM

Species: Rattus norvegicus
Experiment: Competitive antagonist action against oxytocin contractile action in rat uterus(in vitro)
Format: functional
Conditions: read-out: pA2 (converted)
Outline: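 Isolated uteri from rats in natural estrus, incubated in Van Dyke-Hastings solution with 0.5 mM Mg²⁺. Isometric contractions to synthetic OT recorded by force transducer; response quantified by integrating area under peaks. pA₂ determined by Schild method; at least four separate assays per antagonist.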

Structure (SMILES) | Kb [nM]
CC[C@H](C)[C@@H]1NC(=O)[C@@H](Cc2c[nH]c3ccccc23)NC(=O)CC2(CCCCC2)SSC[C@@H](C(=O)N2CCC[C@H]2C(=O)N[C@@H](CCCN=C(N)N)C(=O)NCC(N)=O)NC(=O)[C@H](CC(N)=O)NC(=O)[C@H]([C@@H](C)O)NC1=O [listing 1 of 2 here] | 33.1
CC[C@H](C)[C@@H]1NC(=O)[C@@H](Cc2c[nH]c3ccccc23)NC(=O)CC2(CCCCC2)SSC[C@@H](C(=O)N2CCC[C@H]2C(=O)N[C@@H](CCCN=C(N)N)C(=O)NCC(N)=O)NC(=O)[C@H](CC(N)=O)NC(=O)[C@H](C(C)C)NC1=O [listing 1 of 2 here] | 26.3
CC[C@H](C)[C@@H]1NC(=O)[C@H](Cc2ccccc2)NC(=O)[C@@H](Cc2c[nH]c3ccccc23)NC(=O)CC2(CCCCC2)SSC[C@@H](C(=O)N2CC=C[C@H]2C(=O)N[C@@H](CCCN=C(N)N)C(=O)NCC(N)=O)NC(=O)[C@H](CC(N)=O)NC1=O [listing 1 of 2 here] | 38
CC[C@H](C)[C@@H]1NC(=O)[C@H]([C@@H](C)CC)NC(=O)[C@@H](Cc2c[nH]c3ccccc23)NC(=O)CC2(CCCCC2)SSC[C@@H](C(=O)N2CCC[C@H]2C(=O)N[C@@H](CCCN=C(N)N)C(=O)NCC(N)=O)NC(=O)[C@H](CC(N)=O)NC1=O [listing 1 of 2 here] | 34.7
CC[C@H](C)[C@@H]1NC(=O)[C@H](Cc2ccc(Cl)cc2)NC(=O)[C@@H](Cc2c[nH]c3ccccc23)NC(=O)CC2(CCCCC2)SSC[C@@H](C(=O)N2CCC[C@H]2C(=O)N[C@@H](CCCN=C(N)N)C(=O)NCC(N)=O)NC(=O)[C@H](CC(N)=O)NC1=O [listing 1 of 2 here] | 36.3
NC(=O)CC[C@@H]1NC(=O)[C@H](Cc2ccccc2)NC(=O)[C@@H](Cc2c[nH]c3ccccc23)NC(=O)CC2(CCCCC2)SSC[C@@H](C(=O)N2CCC[C@H]2C(=O)N[C@@H](CCCN=C(N)N)C(=O)NCC(N)=O)NC(=O)[C@H](CC(N)=O)NC1=O [listing 1 of 2 here] | 26.3
CCNC(=O)CNC(=O)[C@H](CCCN=C(N)N)NC(=O)[C@@H]1CCCN1C(=O)[C@@H]1CSSC2(CCCCC2)CC(=O)N[C@H](Cc2c[nH]c3ccccc23)C(=O)N[C@@H](Cc2ccccc2)C(=O)N[C@@H](CCC(N)=O)C(=O)N[C@@H](CC(N)=O)C(=O)N1 [listing 1 of 2 here] | 32.4
CC[C@H](C)[C@@H]1NC(=O)[C@H](Cc2ccccc2)NC(=O)[C@@H](Cc2c[nH]c3ccccc23)NC(=O)CC2(CCCCC2)SSC[C@@H](C(=O)N2CCC[C@H]2C(=O)N[C@@H](CCCN=C(N)N)C(=O)NCC(N)=O)NC(=O)[C@H](CC(N)=O)NC1=O [listing 2 of 2 here] | 30.9
CC[C@H](C)[C@@H]1NC(=O)[C@H](Cc2ccccc2)NC(=O)[C@@H](Cc2ccccc2)NC(=O)CC2(CCCCC2)SSC[C@@H](C(=O)N2CCC[C@H]2C(=O)N[C@@H](CCCN=C(N)N)C(=O)NCC(N)=O)NC(=O)[C@H](CC(N)=O)NC1=O ([dF]FINCPRG-NH2; linker N-5 via X1) [listing 2 of 2 here] | 44.7

Species: Rattus norvegicus
Experiment: Effective dose (antagonist) that reduces the response to an agonist (oxytocin) by one-half.
Format: functional
Conditions: not given
Outline: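 Isolated estrous rat uterus in Van Dyke-Hastings solution with 0.5 mM Mg²⁺; OT-evoked isometric contractions quantified as integrated peak area. Effective dose taken as molar antagonist concentration halving the agonist response; at least four separate assays.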

Structure (SMILES) | ED50 [nM]
CC[C@H](C)[C@@H]1NC(=O)[C@@H](Cc2c[nH]c3ccccc23)NC(=O)CC2(CCCCC2)SSC[C@@H](C(=O)N2CCC[C@H]2C(=O)N[C@@H](CCCN=C(N)N)C(=O)NCC(N)=O)NC(=O)[C@H](CC(N)=O)NC(=O)[C@H]([C@@H](C)O)NC1=O [listing 2 of 2 here] | 46.8
CC[C@H](C)[C@@H]1NC(=O)[C@@H](Cc2c[nH]c3ccccc23)NC(=O)CC2(CCCCC2)SSC[C@@H](C(=O)N2CCC[C@H]2C(=O)N[C@@H](CCCN=C(N)N)C(=O)NCC(N)=O)NC(=O)[C@H](CC(N)=O)NC(=O)[C@H](C(C)C)NC1=O [listing 2 of 2 here] | 26.9
CC[C@H](C)[C@@H]1NC(=O)[C@H](Cc2ccccc2)NC(=O)[C@@H](Cc2c[nH]c3ccccc23)NC(=O)CC2(CCCCC2)SSC[C@@H](C(=O)N2CC=C[C@H]2C(=O)N[C@@H](CCCN=C(N)N)C(=O)NCC(N)=O)NC(=O)[C@H](CC(N)=O)NC1=O [listing 2 of 2 here] | 38.6
CC[C@H](C)[C@@H]1NC(=O)[C@H]([C@@H](C)CC)NC(=O)[C@@H](Cc2c[nH]c3ccccc23)NC(=O)CC2(CCCCC2)SSC[C@@H](C(=O)N2CCC[C@H]2C(=O)N[C@@H](CCCN=C(N)N)C(=O)NCC(N)=O)NC(=O)[C@H](CC(N)=O)NC1=O [listing 2 of 2 here] | 35.3
CC[C@H](C)[C@@H]1NC(=O)[C@H](Cc2ccc(Cl)cc2)NC(=O)[C@@H](Cc2c[nH]c3ccccc23)NC(=O)CC2(CCCCC2)SSC[C@@H](C(=O)N2CCC[C@H]2C(=O)N[C@@H](CCCN=C(N)N)C(=O)NCC(N)=O)NC(=O)[C@H](CC(N)=O)NC1=O [listing 2 of 2 here] | 40.2
NC(=O)CC[C@@H]1NC(=O)[C@H](Cc2ccccc2)NC(=O)[C@@H](Cc2c[nH]c3ccccc23)NC(=O)CC2(CCCCC2)SSC[C@@H](C(=O)N2CCC[C@H]2C(=O)N[C@@H](CCCN=C(N)N)C(=O)NCC(N)=O)NC(=O)[C@H](CC(N)=O)NC1=O [listing 2 of 2 here] | 27
CCNC(=O)CNC(=O)[C@H](CCCN=C(N)N)NC(=O)[C@@H]1CCCN1C(=O)[C@@H]1CSSC2(CCCCC2)CC(=O)N[C@H](Cc2c[nH]c3ccccc23)C(=O)N[C@@H](Cc2ccccc2)C(=O)N[C@@H](CCC(N)=O)C(=O)N[C@@H](CC(N)=O)C(=O)N1 [listing 2 of 2 here] | 32.9
CC[C@H](C)[C@@H]1NC(=O)[C@H](Cc2ccccc2)NC(=O)[C@@H](Cc2c[nH]c3ccccc23)NC(=O)CC2(CCCCC2)SSC[C@@H](C(=O)N2CCC[C@H]2C(=O)N[C@@H](CCCN=C(N)N)C(=O)NCC(N)=O)NC(=O)[C@H](CC(N)=O)NC1=O [listing 1 of 2 here] | 30.9
CC[C@H](C)[C@@H]1NC(=O)[C@H](Cc2ccccc2)NC(=O)[C@@H](Cc2ccccc2)NC(=O)CC2(CCCCC2)SSC[C@@H](C(=O)N2CCC[C@H]2C(=O)N[C@@H](CCCN=C(N)N)C(=O)NCC(N)=O)NC(=O)[C@H](CC(N)=O)NC1=O ([dF]FINCPRG-NH2; linker N-5 via X1) [listing 1 of 2 here] | 46.6

Species: Rattus norvegicus
Experiment: Antidiuretic action in water-loaded rats under ethanol anesthesia.
Format: functional, organism-based
Conditions: Urine, read-out: pA2 (converted)
Outline: as §1

Structure (SMILES) | Kb [nM]
CC[C@H](C)[C@@H]1NC(=O)[C@H](Cc2ccccc2)NC(=O)[C@@H](Cc2c[nH]c3ccccc23)NC(=O)CC2(CCCCC2)SSC[C@@H](C(=O)N2CCC[C@H]2C(=O)N[C@@H](CCCN=C(N)N)C(=O)NCC(N)=O)NC(=O)[C@H](CC(N)=O)NC1=O [listing 2 of 2 here] | 7.94
CC[C@H](C)[C@@H]1NC(=O)[C@H](Cc2ccccc2)NC(=O)[C@@H](Cc2ccccc2)NC(=O)CC2(CCCCC2)SSC[C@@H](C(=O)N2CCC[C@H]2C(=O)N[C@@H](CCCN=C(N)N)C(=O)NCC(N)=O)NC(=O)[C@H](CC(N)=O)NC1=O ([dF]FINCPRG-NH2; linker N-5 via X1) [listing 2 of 2 here] | 8.13
CC[C@H](C)[C@@H]1NC(=O)[C@@H](Cc2c[nH]c3ccccc23)NC(=O)CC2(CCCCC2)SSC[C@@H](C(=O)N2CCC[C@H]2C(=O)N[C@@H](CCCN=C(N)N)C(=O)NCC(N)=O)NC(=O)[C@H](CC(N)=O)NC(=O)[C@H](CCC(N)=O)NC1=O ([dW]IQNCPRG-NH2; linker N-5 via X1) [listing 2 of 2 here] | > 1380
